Results reported in publication PMC9218293 (Molecular Therapy Oncolytics, 2022).
Where two headings read alike, the source gives them in different places.

Experiments:
[1] = system: TME of YUMM1.7P-derived tumors; experiment: Flow cytometry of tumor-infiltrating immune cells; format: in vivo, C57BL/6 mice; conditions: VEM 20 mg/kg i.p. daily, n = 6
Outline: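 C57BL/6 mice (6–8 weeks) received 3 × 10⁵ YUMM1.7P cells s.c. Vehicle or vemurafenib was given at 20 mg/kg i.p. daily. Tumors were harvested and dissociated to single cells. Dead cells were excluded with fixable viability dye eFluor 506. Populations were gated as frequencies among live/dead⁻CD45⁺ cells: MDSCs CD45⁺CD11b⁺Gr1⁺, TAMs CD45⁺Gr1⁻CD11b⁺F4/80⁺, CD8⁺ T cells CD45⁺CD3⁺CD8⁺. n = 6 mice/group, means ± SEM.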

[2] = system: P-ERK1/2 (Thr202/Tyr204) in YUMM1.7P cells; experiment: Immunoblotting for P-ERK1/2 after vemurafenib; format: cell-based, mouse; conditions: vemurafenib 5 μM, immunoblot, Figure S1C
[3] = system: TME of YUMM1.7R-derived tumors; experiment: Flow cytometry of tumor-infiltrating immune cells; format: in vivo, C57BL/6 mice; conditions: VEM 20 mg/kg i.p. daily, n = 6
[4] = system: P-ERK1/2 (Thr202/Tyr204) in YUMM1.7R cells; experiment: Immunoblotting for P-ERK1/2 after vemurafenib; format: cell-based, mouse; conditions: vemurafenib 5 μM; YUMM1.7R condition 1; immunoblot; Figure S1C
[5] = system: YUMM1.7P cells; experiment: WST-8 cell viability assay; format: cell-based; conditions: Mus musculus, read-out: IC50 value of vemurafenib for YUMM1.7P cells
Outline: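 Parental mouse melanoma YUMM1.7 cells (BRAF V600E) were grown in DMEM/F12 with 10% fetal bovine serum and 1% penicillin/streptomycin at 37°C, humidified 5% CO₂.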

[6] = system: YUMM1.7R-derived tumors; experiment: Syngeneic mouse melanoma model, tumor growth and survival; format: in vivo, C57BL/6 mice; conditions: 20 mg/kg i.p. daily; n = 6 mice/group; Figure 1A
Outline: (§1)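 Tumors were established in C57BL/6 mice (6–8 weeks) by s.c. injection of 3 × 10⁵ YUMM1.7P or YUMM1.7R cells. Daily i.p. vehicle or vemurafenib was given at 20 mg/kg. Tumor size was monitored, n = 6 mice/group, as means ± SEM with two-way ANOVA and Tukey's post hoc test. Mice with tumors >1,500 mm³ were euthanized.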

[7] = system: YUMM1.7R cells; experiment: WST-8 cell viability assay; format: cell-based; conditions: Mus musculus
Outline: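 Resistant YUMM1.7R cells were derived by exposing parental YUMM1.7 cells to vemurafenib for 8–10 weeks, with the concentration escalated from a low (condition 1) or medium (condition 2) start. They were then kept under continuous 5 μM vemurafenib in DMEM/F12 with 10% fetal bovine serum and 1% penicillin/streptomycin at 37°C, 5% CO₂.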

[8] = system: YUMM1.7P-derived tumors; experiment: Syngeneic mouse melanoma model, tumor growth; format: in vivo, C57BL/6 mice; conditions: 20 mg/kg i.p. daily; n = 6 mice/group; Figure 1A
Outline: as §1

In the case of `CCCS(=O)(=O)Nc1ccc(F)c(C(=O)c2c[nH]c3ncc(-c4ccc(Cl)cc4)cc23)c1F` [vemurafenib], the “frequency of CD8+ T cells” value ([1]; CD45+CD3+CD8+, Figure 1D) is reported as “increased”, the “frequency of MDSCs” value ([1]; CD45+CD11b+Gr1+, Figure 1B) is reported as “significant decrease” and the “frequency of TAMs” value ([1]; CD45+Gr1-CD11b+F4/80+, Figure 1C) is reported as “significant decrease”. For the same molecule, the “frequency of CD3+CD4+ T cells” value ([1]; Figure S3) was “No significant change”, the ERK phosphorylation [2] was “considerable reduction” and the “frequency of MDSCs” value ([3]; Figure 1B) was “reduction”. The “frequency of TAMs” value ([3]; Figure 1C) was “reduction”, the “frequency of CD8+ T cells” value ([3]; Figure 1D) was “failed to increase” and the “frequency of CD3+CD4+ T cells” value ([3]; Figure S3) was “No significant change”. The ERK phosphorylation [4] was “this reduction was dramatically suppressed”, the IC50 [5] was 3.12 µM and the tumor growth [6] was “unaffected”. For the same molecule, the IC50 ([7]; read-out: IC50, YUMM1.7R (condition 1)) was 10.4 µM, the IC50 ([7]; read-out: IC50, YUMM1.7R (condition 2)) was 9.48 µM and the “inhibition of tumor growth” value [8] was “highly sensitive”.
